Assay outcomes from PubChem BioAssay.
FLuc act counter: FLuc activators, initial screening, artefact control for FLuc-dependent activation tests, biochemical, ATPlite luminescence; Luciferin 4-monooxygenase (Photinus pyralis), P08659; ATPlite luciferase biochemical, 10 min; 0 = ATP-free wells, 1 = DMSO control; activation factor at 10 µM; 200,000 tested, under 10 active; AID 1027, 2008;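 active = luciferase activation factor, scaled between plate controls, of at least 2 with compound at 10 µM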
Target sequence (P08659 whole entry, looked up): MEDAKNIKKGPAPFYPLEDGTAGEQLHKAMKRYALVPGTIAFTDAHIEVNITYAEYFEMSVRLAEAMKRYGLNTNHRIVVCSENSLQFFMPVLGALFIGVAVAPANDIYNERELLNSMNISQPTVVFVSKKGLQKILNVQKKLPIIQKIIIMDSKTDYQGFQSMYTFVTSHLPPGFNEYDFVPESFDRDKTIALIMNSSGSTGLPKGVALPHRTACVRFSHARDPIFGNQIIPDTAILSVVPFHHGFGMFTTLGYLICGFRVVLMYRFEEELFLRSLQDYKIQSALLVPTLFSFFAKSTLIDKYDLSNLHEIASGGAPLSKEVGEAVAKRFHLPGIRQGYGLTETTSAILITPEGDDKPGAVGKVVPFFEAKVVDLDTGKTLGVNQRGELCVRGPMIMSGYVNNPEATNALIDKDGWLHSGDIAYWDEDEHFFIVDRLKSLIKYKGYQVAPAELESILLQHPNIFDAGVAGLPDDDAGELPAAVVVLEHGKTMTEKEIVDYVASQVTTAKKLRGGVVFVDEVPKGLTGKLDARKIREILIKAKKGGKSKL
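assay system = Luciferase/luciferin detection reagent, cell-free biochemical luciferase assay | also added = ATP substrate | times = 10 min post-reagent at room temperature | measured by = luminescence from luciferase reaction | measure = luciferase activation, seen as luminescence increase over controls | benchmarks = low control with PBS replacing ATP, high control enzyme plus ATP without compound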
PPC-1+TRAIL kill: compounds killing PPC-1 cancer cells with TRAIL present, primary screen, TRAIL potentiator project, ATPLite luminescence, uHTS. 220,000 compounds, 0.41% hits. cell killing (% activity), % at 4 µM or 5 µM. PPC-1 cells + TRAIL, ATPLite viability luminescence;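 active = cell killing above 50% in the first pass at 4 µM, then a duplicate retest at 5 µM averaging 50% or more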
C8 TRAIL sens: viability loss with TRAIL in NB7+C8 cells, primary screen, TRAIL sensitizer project, cell-based, ATPlite luminescence; inhibition (viability loss, TRAIL sensitization), % at 10 µM; 360,000 compounds, 1% hits;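 active = compounds causing at least 50% loss of cell viability in the single-dose screen, relative to plate controls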
FLuc inh counter: firefly luciferase enzyme inhibitors, primary screen, artefact control for luciferase-based inhibitor screens, biochemical, luminescence, ATPLite; Luciferin 4-monooxygenase (Photinus pyralis), P08659; 10 min; inhibition, % at 10 µM; 200,000 compounds, 1.5% hits;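 active = inhibition above about 50% when tested at 10 µM, limit read from the data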
Large screens that a line does not name were inactive. Rows were chosen to be rich in hits. Some 1.6% of all compounds tested hit in one or more screens of this group.

CCOC(=O)C1(C)C=C(Nc2ccc(OC)cc2)C(=O)N1c1ccc(OC)cc1 (configuration not stated)	none
CC(C)COc1ccc(-c2nnc(-c3ccco3)o2)cc1	FLuc inh counter 60
Cc1c(C)c2ccc(OCC(=O)Nc3nccs3)cc2oc1=O	C8 TRAIL sens 54.6 (no result: FLuc act counter, PPC-1+TRAIL kill, FLuc inh counter)
COC(=O)[C@@H]1Cc2c([nH]c3ccccc23)C(C)(C)N1C(=O)CCl	C8 TRAIL sens 96 (no result: FLuc act counter, PPC-1+TRAIL kill, FLuc inh counter)
COC(=O)C(C)N1C(=O)S/C(=C/c2cc(C)n(-c3ccccn3)c2C)C1=O (configuration not stated)	C8 TRAIL sens 58, FLuc inh counter 58
Cc1ccnc(N/C=C/C(=O)c2ccc(Br)cc2)c1	none (no result: FLuc act counter, PPC-1+TRAIL kill, FLuc inh counter)
CC(C)(Cc1ccccc1)NC(=O)C(=O)c1cn(CC(=O)N2CCOCC2)c2ccccc12	none (no result: FLuc act counter, PPC-1+TRAIL kill, FLuc inh counter)
C=CCn1c(C)cc(C(=O)COC(=O)c2n[nH]c(=O)c3ccccc23)c1C	C8 TRAIL sens 68.7 (no result: FLuc act counter, PPC-1+TRAIL kill, FLuc inh counter)
CC(C)(C)NCCC(O)c1cc(C(F)(F)F)nc2c(C(F)(F)F)cccc12 (configuration not stated)	C8 TRAIL sens 91.4 (no result: FLuc act counter, PPC-1+TRAIL kill, FLuc inh counter)
O=C(CSCc1ccc(F)cc1)N1CCN(c2ccc(F)cc2)CC1	none
Cn1c(N)c(C(=O)COC(=O)c2cc(S(=O)(=O)N3CCOCC3)ccc2F)c(=O)n(C)c1=O	C8 TRAIL sens 64 (no result: FLuc act counter, PPC-1+TRAIL kill, FLuc inh counter)
O=C(N/N=C/c1ccc[nH]1)c1ccc(Cl)cc1	FLuc inh counter 57.2
CCOC(=O)N1CCC(Nc2c(-c3ccc(C)cc3)c(=O)c2=O)CC1	C8 TRAIL sens 60.2
CCOC(=O)c1c(C)[nH]c(C(=O)OCC(=O)Nc2sccc2C(N)=O)c1C	C8 TRAIL sens 55.9 (no result: FLuc act counter, PPC-1+TRAIL kill, FLuc inh counter)
COC(=O)C1=CN(c2ccc(N3CCOCC3)cc2)C(N)=C(C#N)C1c1ccc(-c2ccccc2)cc1 (configuration not stated)	none (no result: FLuc act counter, PPC-1+TRAIL kill, FLuc inh counter)
CCOC(=O)/C(=C/c1ccc(OC(F)F)cc1)C1=Nn2c(nnc2-c2ccc(Cl)cc2)SC1	C8 TRAIL sens 90 (no result: FLuc act counter, PPC-1+TRAIL kill, FLuc inh counter)
Cc1onc(C(=O)N2CCC(Cc3ccccc3)CC2)c1[N+](=O)[O-]	C8 TRAIL sens 92 (no result: FLuc act counter, PPC-1+TRAIL kill, FLuc inh counter)
CN(C)/C=C/C(=O)c1cnc(-c2ccc(Cl)cc2)s1	FLuc inh counter 53.4
NC(=O)c1cc(Cl)ccc1OCC(=O)Nc1ccc2c(c1)OCO2	C8 TRAIL sens 69 (no result: FLuc act counter, PPC-1+TRAIL kill, FLuc inh counter)
C=CCn1c2ccccc2c(=O)c2cc(C#CC[C@@H](C)O)ccc21	C8 TRAIL sens 53 (no result: FLuc act counter, PPC-1+TRAIL kill, FLuc inh counter)
CN1CCc2c(sc(NC(=O)c3ccc([N+](=O)[O-])o3)c2C(N)=O)C1	C8 TRAIL sens 60 (no result: FLuc act counter, PPC-1+TRAIL kill, FLuc inh counter)
COC(=O)C(C)N1C(=O)S/C(=C\c2cc(C)n(-c3ccccn3)c2C)C1=O (configuration not stated)	C8 TRAIL sens 60, FLuc inh counter 56
CC1CN/C(=C\C(=O)c2ccc(Cl)cc2)C(=O)N1 (configuration not stated)	FLuc inh counter 51
CC1(C(=O)NCCC(F)(F)F)Cc2c(-c3cccc(C(N)=O)c3)ccnc2O1 (configuration not stated)	none (no result: FLuc act counter, PPC-1+TRAIL kill, FLuc inh counter)
Cc1ccc(S(=O)(=O)n2c(N)nc3ccccc32)cc1	none (no result: FLuc act counter, PPC-1+TRAIL kill, FLuc inh counter)
O=C(/C=C/c1ccco1)Nc1ccccn1	FLuc inh counter 69.1
NS(=O)(=O)c1ccc(N/N=C/c2cn(-c3ccccc3)nc2-c2ccccc2)c([N+](=O)[O-])c1	C8 TRAIL sens 54.0
CC(C)(C)n1ncc2c(=O)n(CC(=O)c3ccccc3)cnc21	none
CCCCN1C=CC(=C2N=c3cccc([N+](=O)[O-])c3=N2)C=C1	none
O=C(N/N=C/c1cn(-c2ccccc2)nc1-c1cc2ccccc2o1)c1ccncc1	none
COC(=O)Nc1ccc(S(=O)(=O)N2CCCCC2C(=O)O)cc1 (configuration not stated)	none
CC(C)COC(=O)c1ccc2c(c1O)C(=O)c1ccccc1C2=O	C8 TRAIL sens 57
COc1ccc(O)c(C(=O)CC(=O)c2ccncc2)c1	none (no result: FLuc act counter, PPC-1+TRAIL kill, FLuc inh counter)
CC(=O)SCC(=O)N=c1sc2cc(F)ccc2n1C	none
Cc1cc(C(=O)COC(=O)c2n[nH]c3ccccc23)c(C)n1CC1CCCO1 (configuration not stated)	C8 TRAIL sens 71.8, FLuc inh counter 91.8
Cc1ccc(S(=O)(=O)N2CCOCC2)cc1C(=O)OCC(=O)c1c(N)n(C)c(=O)n(C)c1=O	none (no result: FLuc act counter, PPC-1+TRAIL kill, FLuc inh counter)
CC(C)CNS(=O)(=O)c1ccc(S(=O)(=O)N2CCCN(Cc3ccccc3)C2)cc1	none
O=C(CCl)Nc1ccccc1Sc1ccc(Cl)cc1	C8 TRAIL sens 95
C/C(=N\NC(=O)C(=O)Nc1cccc(Cl)c1)c1ccncc1	none
Cc1cc(C)nc(Nc2n[nH]c(-c3cccc4ccccc34)n2)n1	none
COc1cccc(OC)c1C(=O)NC(=S)Nc1ccc2c(c1)OCCO2	none
Cc1ccc(N/N=C/c2c(O)cc(C)oc2=O)cc1	FLuc inh counter 68
O=c1[nH]c2ccccc2cc1-c1nnn(-c2ccc(F)cc2)n1	C8 TRAIL sens 62, FLuc inh counter 65
C=CCNC(=O)c1cc(-c2ccc3c(c2)OCO3)on1	C8 TRAIL sens 51 (no result: FLuc act counter, PPC-1+TRAIL kill, FLuc inh counter)
Cc1cc2nc(-c3ccc(SCC(=O)Nc4ccc5c(c4)OCCO5)nc3)[nH]c2cc1C	C8 TRAIL sens 67, FLuc inh counter 81
CCOC(=O)Cc1cc(=O)n2[nH]c(-c3ccc(Cl)cc3)cc2n1	FLuc inh counter 57
OCCNc1nc2nonc2nc1NCCO	none
O=C1C=CC(=O)c2c(O)c(N3CCN(CCOCCO)CC3)c(Br)c(O)c21	C8 TRAIL sens 90 (no result: FLuc act counter, PPC-1+TRAIL kill, FLuc inh counter)
COC(=O)C1=C(O)/C(=C\c2cc(C)n(-c3ccccc3F)c2C)N=C1C	FLuc inh counter 64 (no result: PPC-1+TRAIL kill)
Cc1ccccc1NC(=O)Cc1nc(COC(=O)COc2ccc(C(C)(C)C)cc2)cs1	none (no result: FLuc act counter, PPC-1+TRAIL kill, FLuc inh counter)
CCOC(=O)C1(Cc2ccccc2C)CCCN(C(=O)COC)C1 (configuration not stated)	none (no result: FLuc act counter, PPC-1+TRAIL kill, FLuc inh counter)
COc1cc2c(cc1OC)C[N+](C)(C)CC2	none
CCOc1ccc(C(=O)Nc2cc(C)c3c(=O)oc4ccccc4c3n2)cc1	C8 TRAIL sens 56.3
COc1ccc2c(c1)c(CC(=O)OC(C)C(=O)N(C)C)c(C)n2C(=O)c1ccc(Cl)cc1 (configuration not stated)	none (no result: FLuc act counter, PPC-1+TRAIL kill, FLuc inh counter)
Cc1cc(-c2nc3ccccc3[nH]2)ccc1N	FLuc inh counter 71.5
COC(=O)c1ccc(C(=O)NC(=S)Nc2nc3c(s2)CCCC3)cc1	none
c1ccc2sc(Nc3nc4cc5c(cc4s3)OCO5)nc2c1	none
Cc1ccc(Cl)cc1N1CCN(C(=O)c2noc(C(C)C)c2[N+](=O)[O-])CC1	C8 TRAIL sens 95 (no result: FLuc act counter, PPC-1+TRAIL kill, FLuc inh counter)
CCS(=O)(=O)c1ncc(Cl)c(C(=O)Nc2ccc(S(=O)(=O)N3CCCC(C)C3)cc2)n1 (configuration not stated)	C8 TRAIL sens 96.2 (no result: FLuc act counter, PPC-1+TRAIL kill, FLuc inh counter)
O=C(NCc1ccco1)c1cc(-c2ccc3c(c2)OCO3)on1	none
C=CCn1c(=O)c2c(nc3n2CC(C)CN3Cc2ccccc2)n(C)c1=O (configuration not stated)	none (no result: FLuc act counter, PPC-1+TRAIL kill, FLuc inh counter)
C=CCNC(=O)c1ccc2c3n(nc2c1)-c1ccc(Cl)cc1CO3	none (no result: FLuc act counter, PPC-1+TRAIL kill, FLuc inh counter)
